Only some compounds are listed: those with a hit (about 4.3% of all), similar ones and a draw of the others.
SR-BI uptake up – enhances SR-BI lipid uptake from DiI-HDL. AID 504775. CHO ldlA[mSR-BI] cells, DiI-HDL uptake fluorescence, 3 h; 100 = double the neutral-control signal. activation, % at 12.5 µM. hit rate 0.096% among 320,000;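 active = mean replicate activation of at least 60% and every replicate at or above 60%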
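Test system: SR-BI-overexpressing, LDLR-lacking CHO cells; Medium: Ham's F12 with 0.5% BSA, HEPES 25 mM, pH 7.4; Schedule: 3 h, 37 °C; Technique: bottom-read fluorescence, 550/595 nm.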
Yeast superoxide – yeast age-related superoxide inhibition as caloric restriction mimetic; S. cerevisiae aged cells, superoxide DHE fluorescence; stronger effect = lower value; superoxide response (% of plate mean), % at 10 µM; hit rate 0.18% among 330,000; AID 2690;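 active = superoxide response under a set limit, about three screen SD below normal, cut at about 65% in these data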;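 note: yeast aged for seven days with compound at 30 °C before DHE staining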
Lipid droplet – modulators of hepatic lipid droplet formation; hit rate 0.4% among 240,000; inhibition, % at 6.5 µM; AID 1656; AML12 mouse hepatocytes, oleate lipid droplets, BODIPY imaging;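 active = lipid droplet intensity inhibited by at least 50%, with more than 500 cells counted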
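Assay system: AML12 mouse liver cells | Compound dosing: One dose, 6.5 µM compound | Read-out basis: Droplet intensity reduction, % inhibition | Measured by: Fluorescence imaging, 20x objective, two fields per well | Schedule: Overnight treatment with compound plus oleate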
SMARCA2 activ – increases SMARCA2 function in MMTV reporter cells; MG213 cells, MMTV-luciferase reporter, dexamethasone, overnight; activation, % at 9.1 µM; hit rate 1% among 370,000; in the data active = activation above about 7.8%
AHR activator – activates the human aryl hydrocarbon receptor; activation, % at 5 µM; AHR-responsive luciferase reporter cells, luminescence; P35869; hit rate 2.5% among 320,000; AID 2796; in the data active = activation above about 47%
SR-BI HDL uptake – inhibitors of mouse SR-BI mediated HDL lipid uptake. ldlA[mSR-BI] CHO cells, DiI-HDL uptake fluorescence, 3 h. AID 488896. inhibition, % at 12.5 µM. hit rate 0.96% among 320,000;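 active = mean replicate inhibition of at least 70% and a set share of replicates each scoring 70 or more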
Target sequence (Q61009 whole entry, looked up): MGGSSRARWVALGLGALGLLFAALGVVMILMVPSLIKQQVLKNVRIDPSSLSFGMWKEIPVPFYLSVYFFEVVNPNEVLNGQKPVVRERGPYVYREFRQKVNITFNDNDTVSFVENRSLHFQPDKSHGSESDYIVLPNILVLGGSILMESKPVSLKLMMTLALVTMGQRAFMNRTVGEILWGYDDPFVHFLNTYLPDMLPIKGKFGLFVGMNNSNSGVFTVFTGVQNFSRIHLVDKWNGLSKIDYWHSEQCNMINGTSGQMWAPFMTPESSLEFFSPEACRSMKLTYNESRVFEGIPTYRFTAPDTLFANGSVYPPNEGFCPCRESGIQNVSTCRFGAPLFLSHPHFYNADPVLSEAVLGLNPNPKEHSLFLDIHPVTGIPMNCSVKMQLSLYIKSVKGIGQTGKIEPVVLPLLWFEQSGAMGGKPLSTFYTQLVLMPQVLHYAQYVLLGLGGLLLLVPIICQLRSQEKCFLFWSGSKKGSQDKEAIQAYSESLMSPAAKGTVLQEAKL
AHR act confirm – confirmation of human aryl hydrocarbon receptor activators; human cells, AHR-responsive luciferase reporter, luminescence; hit rate 87% among 2,300; shares compounds with AHR activator; AID 2845; activation, % at 9 µM; in the data active = activation above about 49%;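 note: HepG2 hepatoma cells carrying a DRE-driven firefly luciferase reporter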
PXR counter – counter-screen for AHR activators: human PXR activators | shares compounds with AHR activator | cell-based PXR reporter, luciferase luminescence | activation, % at 11.6 µM | hit rate 88% among 2,300; in the data active = activation above about 11%;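 note: human hepatoma DPX-2 cells expressing full-length human PXR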
Large screens that a line does not name were inactive (follow-up assays come after a bar, where shown).

C=CCCC(=O)Nc1nc(C)c(-c2csc(Nc3cc(OC)ccc3OC)n2)s1	AHR activator 117 (no result: Lipid droplet) | AHR act confirm 69 | PXR counter 62
C=C(C)C#CCNCc1ccccc1	none (no result: SR-BI uptake up, Yeast superoxide, Lipid droplet, AHR activator, SR-BI HDL uptake)
OCCCn1c(CCCNc2nc(-c3cccc(Br)c3)cs2)nc2cc(Cl)c(N3CCCCC3)cc21	none
Nc1ccc2nc(-c3ccc(Cl)cc3)[nH]c2c1	AHR activator 167.3 (no result: Lipid droplet) | AHR act confirm 110.6 | PXR counter 32.8
O=c1c2ccccc2cnn1-c1ccc(Br)cc1	AHR activator 136 (no result: Lipid droplet) | AHR act confirm 109 | PXR counter 38
Cn1c(=O)c([N+](=O)[O-])c(NCc2ccc3c(c2)OCO3)c2ccccc21	AHR activator 89 | AHR act confirm 99 | PXR counter 86
O=C(CN1CCCc2ccccc21)N/N=C/c1ccccc1	AHR activator 87.2 | AHR act confirm inactive | PXR counter 40.0
O=C(O)C1CCCN1C(=O)c1cccc(Cl)c1 (configuration not stated)	none (no result: SR-BI uptake up, Yeast superoxide, Lipid droplet, AHR activator, SR-BI HDL uptake)
CC(C)(C)OC(=O)NCCc1ccccc1/C=C/S(=O)(=O)NCc1ccccc1	none (no result: SR-BI uptake up, Yeast superoxide, Lipid droplet, AHR activator, SR-BI HDL uptake)
Cc1nn(-c2ccc(Cl)cc2)c2[nH]c(=O)c(CNCc3ccc4c(c3)OCO4)cc12	AHR activator 88.4 (no result: Lipid droplet) | AHR act confirm 82.9 | PXR counter 36.3
Oc1ccccc1-c1cc(-c2ccccc2Cl)[nH]n1	AHR activator 96.0 | AHR act confirm 114.9 | PXR counter 18.5
COC(=O)/C=C1\OC(C)c2ccccc21 (configuration not stated)	none (no result: SR-BI uptake up, Yeast superoxide, Lipid droplet, AHR activator, SR-BI HDL uptake)
Clc1ccc(C2=NN=C3COc4ccccc4N3C2)cc1	AHR activator 88 | AHR act confirm 118 | PXR counter 24
COC(=O)c1ccc2ccccc2n1	none (no result: SR-BI uptake up, Lipid droplet, SMARCA2 activ, SR-BI HDL uptake)
Cc1[nH]nc(-c2ccc(O)cc2O)c1-c1ccc(Cl)cc1	none (no result: Lipid droplet)
CCCC(=O)Nc1nc(C)c(-c2csc(Nc3cc(OC)ccc3OC)n2)s1	AHR activator 85, SR-BI HDL uptake 94 (no result: Lipid droplet) | AHR act confirm 76 | PXR counter 45
O=c1c2cc3cccnc3nc2ncn1Cc1cccs1	none (no result: SR-BI uptake up, Yeast superoxide, Lipid droplet, AHR activator, SR-BI HDL uptake)
COc1ccc(N=Nc2nc3cc(Br)c(Br)cc3n2C)c(OC)c1	AHR activator 83 | AHR act confirm 57 | PXR counter 18
Cc1ccc(Nc2nc(N)c([N+](=O)[O-])c(N3CCOCC3)n2)cc1C	AHR activator 119.0 | AHR act confirm 83.1 | PXR counter 21.5
Cc1cc2cc3c(cc2nc1SCC(=O)N1c2ccccc2CC1C)OCO3 (configuration not stated)	none
Cc1nn(-c2ccccc2)c2sc(C(=O)N3CCN(C(c4ccccc4)c4ccc(Cl)cc4)CC3)cc12 (configuration not stated)	none (no result: SR-BI uptake up, Yeast superoxide, Lipid droplet, AHR activator, SR-BI HDL uptake)
CCOc1ccc2c(c1)c(N=O)c(O)n2C	AHR activator 94.2 | AHR act confirm 62.2 | PXR counter 10.3
CSc1sc(C(=O)NN)c2c1C(O)CCC2 (configuration not stated)	AHR activator 80.1 (no result: Lipid droplet) | AHR act confirm inactive | PXR counter inactive
O=C(Nc1ccc2oc(-c3ccccc3)nc2c1)C1CCCO1 (configuration not stated)	none
C/C(=N/Nc1nc(-c2ccccc2)cc(-c2ccccc2)n1)c1ccc(N)cc1	none (no result: SR-BI uptake up, Yeast superoxide, SMARCA2 activ, AHR activator, SR-BI HDL uptake)
Cc1ccc(Nc2nc(-c3sc(NC(=O)c4cccc(Cl)c4)nc3C)cs2)cc1	none (no result: SR-BI uptake up, Lipid droplet, SMARCA2 activ, SR-BI HDL uptake)
CC(=O)N[C@H]1C[C@@H]2O[C@H](CO)CC[C@@H]2O[C@@H]1CCc1ccc(-c2ccc(F)cc2)cc1	none (no result: SR-BI uptake up, Yeast superoxide, Lipid droplet, AHR activator, SR-BI HDL uptake)
COc1ccc(NCc2nn(CC(=O)c3ccc(Br)cc3)c3[n+]2CCCCC3)cc1	none
Cc1ccc(S(=O)(=O)c2nc(S(C)(=O)=O)sc2N2CCCCCC2)cc1	none
Cc1ccc(S(=O)(=O)Nc2ccc(-c3cn4ccc(C)cc4n3)cc2)cc1	none
CC(C)[C@H](N)C(=O)N[C@H](C(=O)N1CCC2CCN(S(=O)(=O)c3ccccc3)CC21)C(C)C (some centres not stated)	none (no result: SR-BI uptake up, Yeast superoxide, Lipid droplet, AHR activator, SR-BI HDL uptake)
